ChEMBL document CHEMBL1156565, “Discovery of (R)-4-(8-fluoro-2-oxo-1,2-dihydroquinazolin-3(4H)-yl)-N-(3-(7-methyl-1H-indazol-5-yl)-1-oxo-1-(4-(piperidin-1-yl)piperidin-1-yl)propan-2-yl)piperidine-1-carboxamide (BMS-694153): a potent antagonist of the human calcitonin gene-related peptide receptor for migraine with rapid and …” (J Med Chem, 2008)
Calls of active or inactive are those of the source. The calls are words filed in the database; no cut-off is given here.

What was measured:
[1] = Bioavailability in sc dosed Sprague-Dawley rat in presence of PG:D5W vehicle; type: ADME, organism-based; conditions: in vivo
Procedure, shortened: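 Rats dosed subcutaneously in PG:D5W vehicle to determine bioavailability.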

Oryctolagus cuniculus [2] = assay: Total AUC in New Zealand white rabbit at 0.5 mg/kg, iv; type: ADME, organism-based; design: dose 0.5 mg/kg, route intravenous, time AUCmax; conditions: in vivo
Procedure, shortened: (§1)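 Rabbits given an iv dose of 0.5 mg/kg as the reference leg for intranasal dosing. Clearance, Vss and terminal half-life were derived from the plasma concentration-time profile.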

[3] = Tmax in New Zealand white rabbit at 0.1 mg/kg, intranasally; type: ADME, organism-based, Oryctolagus cuniculus; design: dose 0.1 mg/kg; conditions: in vivo, inhaled or intranasal
Procedure, shortened: (§2)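 Rabbits dosed intranasally by spraying a solution into the nasal cavity. Plasma concentrations followed for up to 24 h. Bioavailability was calculated against an iv leg given at 0.5 mg/kg.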

[4] = Tmax in New Zealand white rabbit at 0.3 mg/kg, intranasally; type: ADME, organism-based, Oryctolagus cuniculus; design: dose 0.3 mg/kg; conditions: in vivo, inhaled or intranasal; procedure, shortened: as §2
[5] = Volume of distribution at steady state in New Zealand white rabbit at 0.5 mg/kg, iv; type: ADME, organism-based, Oryctolagus cuniculus; design: dose 0.5 mg/kg, route intravenous; conditions: in vivo, read-out: Vdss; procedure, shortened: as §1
[6] = Fraction unbound in human serum at 10 uM; type: ADME, cell-free
Procedure, shortened: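 Serum protein binding measured in vitro with compound at 10 µM.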

[7] = Cmax in New Zealand white rabbit at 0.3 mg/kg, intranasally; type: ADME, organism-based, Oryctolagus cuniculus; design: route nasal, dose 0.3 mg/kg; conditions: in vivo, inhaled or intranasal; procedure, shortened: as §2
[8] = target: Calcitonin gene-related peptide type 1 receptor (Rattus norvegicus, UniProt Q63118+Q9JJ74); assay: Displacement of [I125]CGRP from rat CGRP receptor
[9] = Bioavailability in New Zealand white rabbit at 0.3 mg/kg, intranasally; type: ADME, organism-based, Oryctolagus cuniculus; conditions: in vivo, inhaled or intranasal; procedure, shortened: as §2
[10] = Drug level in New Zealand white rabbit after 24 hrs; type: ADME, organism-based, Oryctolagus cuniculus; conditions: in vivo, read-out: Drug uptake
Procedure, shortened: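 Plasma level of drug in rabbits measured 24 h after intranasal dosing of a sprayed solution.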

[11] = Clearance in New Zealand white rabbit at 0.5 mg/kg, iv; type: ADME, organism-based, Oryctolagus cuniculus; design: dose 0.5 mg/kg, route intravenous; conditions: in vivo; procedure, shortened: as §1
[12] = Total AUC in New Zealand white rabbit at 0.3 mg/kg, intranasally; type: ADME, organism-based, Oryctolagus cuniculus; design: time AUCmax, route nasal, dose 0.3 mg/kg; conditions: in vivo, inhaled or intranasal; procedure, shortened: as §2
[13] = target: T1, Calcitonin gene-related peptide type 1 receptor (Homo sapiens, UniProt O60894+Q16602); assay: Antagonist activity at human CGRP receptor in SK-N-MC cells assessed as inhibition of CGRP-stimulated cAMP production
[14] = Ex vivo inhibition of human alpha CGRP-induced artery dilation in human intracranial artery preincubated for 30 mins; type: functional
Procedure, shortened: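 Wire-mounted human intracranial artery rings were preincubated 30 min with a single antagonist concentration (0.1-30 nM). They were then contracted with 10 mM K+ and given increasing hαCGRP to full relaxation. The CGRP curve shift was analysed by Schild analysis.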

Cytochrome P450 2C19 = Cytochrome P450 2C19 (Homo sapiens, UniProt P33261); assay: Inhibition of human recombinant CYP2C19 expressed in insect microsomes
[15] = Displacement of [I125]CGRP from marmoset CGRP receptor; design: species or system Callithrix jacchus
[16] = target: T1, Calcitonin gene-related peptide type 1 receptor; assay: Displacement of [I125]CGRP from human CGRP receptor in SK-N-MC cells; type: cell-based
[17] = Displacement of [I125]AM from adrenomedullin 2 receptor expressed in CHO cells; type: cell-based
[18] = Displacement of [I125]AM from adrenomedullin 1 receptor expressed in CHO cells; type: cell-based
[19] = Cmax in New Zealand white rabbit at 1.0 mg/kg, intranasally; conditions: in vivo, inhaled or intranasal
[20] = Tmax in New Zealand white rabbit at 0.5 mg/kg, iv; type: ADME, organism-based, Oryctolagus cuniculus; design: dose 0.5 mg/kg, route intravenous; conditions: in vivo; procedure, shortened: as §1
[21] = Bioavailability in intratracheally dosed Sprague-Dawley rat; type: ADME, organism-based; conditions: in vivo, inhaled or intranasal
[22] = Bioavailability in sc dosed Sprague-Dawley rat in presence of PBS vehicle; type: ADME, organism-based; conditions: in vivo
[23] = Aqueous solubility of compound at pH 1 to 6.8; type: physicochemical
Procedure, shortened: (§3)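 Aqueous solubility measured over pH 1.0-6.8.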

[24] = Bioavailability in sc dosed cynomolgus monkey; type: ADME, organism-based, Macaca fascicularis; conditions: in vivo
Procedure, shortened: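 Cynomolgus monkeys dosed subcutaneously in PG:D5W vehicle to determine bioavailability.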

Callithrix jacchus [25] = assay: Inhibition of human alpha CGRP-induced increase in facial blood flow in marmoset at 0.01 mg/kg, sc after 60 and 105 mins by laser Doppler flowmetry; type: functional, organism-based; design: dose 0.01 mg/kg
Procedure, shortened: (§4)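 Anesthetised marmosets received hRCGRP 10 µg/kg IV at 45 min intervals (-30, 15, 60 and 105 min); antagonist given SC at 0 min (dose range 0.003-0.03 mg/kg), vehicle-treated group run in parallel. Facial blood flow increase after each CGRP challenge read by laser Doppler flowmetry; plasma drug levels sampled at the 15 min test time.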

Callithrix jacchus [26] = assay: Inhibition of human alpha CGRP-induced increase in facial blood flow in marmoset at 0.003 mg/kg, sc by laser Doppler flowmetry; type: functional, organism-based; design: dose 0.003 mg/kg
Procedure, shortened: (§5)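 Anesthetized marmosets received iv hαCGRP (10 µg/kg) at -30, 15, 60 and 105 min. Antagonist was given sc at 0 min. Facial blood flow changes were measured by laser Doppler flowmetry and compared with vehicle-treated animals.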

[27] = Oral bioavailability in Sprague-Dawley rat; type: ADME, organism-based; conditions: in vivo
Callithrix jacchus [28] = assay: Inhibition of human alpha CGRP-induced increase in facial blood flow in marmoset at 0.01 mg/kg, sc after 15 mins by laser Doppler flowmetry; type: functional, organism-based; design: dose 0.01 mg/kg; procedure, shortened: as §5
[29] = Intrinsic permeability across human Caco-2 cells; type: ADME, cell-based; conditions: read-out: IP
Oryctolagus cuniculus [30] = assay: Total AUC in New Zealand white rabbit at 0.1 mg/kg, intranasally; type: ADME, organism-based; design: route nasal, time AUCmax, dose 0.1 mg/kg; conditions: in vivo, inhaled_or_intranasal; procedure, shortened: as §2
Calcitonin receptor = target: T2, Calcitonin receptor (Homo sapiens, UniProt P30988); assay: Displacement of [125I]calcitonin from calcitonin receptor in human T47D cells; type: cell-based
T2 sequence (P30988 whole entry): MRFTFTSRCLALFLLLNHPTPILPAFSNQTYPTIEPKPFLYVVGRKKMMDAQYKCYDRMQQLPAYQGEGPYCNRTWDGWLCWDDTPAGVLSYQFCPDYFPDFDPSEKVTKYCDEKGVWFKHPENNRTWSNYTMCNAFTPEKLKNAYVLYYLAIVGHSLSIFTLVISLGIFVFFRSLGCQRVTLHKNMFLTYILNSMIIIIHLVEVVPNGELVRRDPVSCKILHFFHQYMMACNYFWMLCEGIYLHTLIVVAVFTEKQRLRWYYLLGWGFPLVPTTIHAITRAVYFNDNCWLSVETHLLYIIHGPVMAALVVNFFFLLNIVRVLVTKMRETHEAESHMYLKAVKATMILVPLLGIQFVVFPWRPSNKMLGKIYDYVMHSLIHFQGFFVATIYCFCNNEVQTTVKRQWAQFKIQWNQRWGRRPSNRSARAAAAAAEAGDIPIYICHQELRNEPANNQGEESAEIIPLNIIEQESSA

[31] = Ex vivo effect on basal artery tension in human coronary artery assessed as contractility; type: functional, tissue-based
Procedure, shortened: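 Contractility was measured in wire-mounted ex vivo human artery rings at up to 10 µM compound. Serotonin (10 µM) was added at the end of each session to give maximal contraction.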

[32] = Displacement of [I125]AMY from amylin 1 receptor expressed in CHO cells; type: cell-based
[33] = Half life in New Zealand white rabbit at 0.5 mg/kg, iv; type: ADME, organism-based, Oryctolagus cuniculus; design: dose 0.5 mg/kg, route intravenous; conditions: in vivo; procedure, shortened: as §1
[34] = Oral bioavailability in cynomolgus monkey; type: ADME, organism-based, Macaca fascicularis; conditions: in vivo
Oryctolagus cuniculus [35] = assay: Bioavailability in New Zealand white rabbit at 0.1 mg/kg, intranasally; type: ADME, organism-based; conditions: in vivo, inhaled_or_intranasal, 1.0 mg/kg, in the assay text read “1.0 mg/kg” for “0.1 mg/kg”; procedure, shortened: as §2
Cytochrome P450 2C9 = Cytochrome P450 2C9 (Homo sapiens, UniProt P11712); assay: Inhibition of human recombinant CYP2C9 expressed in insect microsomes
Oryctolagus cuniculus [36] = assay: Cmax in New Zealand white rabbit at 0.5 mg/kg, iv; type: ADME, organism-based; design: dose 0.5 mg/kg, route intravenous; conditions: in vivo; procedure, shortened: as §1
[37] = Ex vivo reversal of human alpha CGRP-induced artery dilation in human intracranial artery; type: functional
Procedure, shortened: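 Human intracranial artery rings were wire-mounted on a force transducer and contracted with 10 mM KCl. They were then fully dilated with 1 nM hαCGRP. Antagonist was added cumulatively in half-log increments to reverse the dilation.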

Callithrix jacchus [38] = assay: Inhibition of human alpha CGRP-induced increase in facial blood flow in marmoset at 0.03 mg/kg, sc after 15, 60 and 105 mins by laser Doppler flowmetry; type: functional, organism-based; design: dose 0.03 mg/kg; procedure, shortened: as §4
[39] = Displacement of [I125]AMY from amylin 3 receptor expressed in CHO cells; type: cell-based
[40] = Aqueous solubility of compound; type: physicochemical; conditions: buffer; procedure, shortened: as §3
Cytochrome P450 3A4 [41] = target: T3, Cytochrome P450 3A4 (Homo sapiens, UniProt P08684); assay: Inhibition of recombinant CYP3A4 expressed in insect microsomes after 45 mins in presence of BZR substrate; type: ADME, Microsome
Cytochrome P450 3A4 [42] = target: T3, Cytochrome P450 3A4; assay: Inhibition of recombinant CYP3A4 expressed in insect microsomes after 20 mins in presence of BFC substrate; type: ADME, Microsome

T1 sequence (Q16602 whole entry, one chain of several): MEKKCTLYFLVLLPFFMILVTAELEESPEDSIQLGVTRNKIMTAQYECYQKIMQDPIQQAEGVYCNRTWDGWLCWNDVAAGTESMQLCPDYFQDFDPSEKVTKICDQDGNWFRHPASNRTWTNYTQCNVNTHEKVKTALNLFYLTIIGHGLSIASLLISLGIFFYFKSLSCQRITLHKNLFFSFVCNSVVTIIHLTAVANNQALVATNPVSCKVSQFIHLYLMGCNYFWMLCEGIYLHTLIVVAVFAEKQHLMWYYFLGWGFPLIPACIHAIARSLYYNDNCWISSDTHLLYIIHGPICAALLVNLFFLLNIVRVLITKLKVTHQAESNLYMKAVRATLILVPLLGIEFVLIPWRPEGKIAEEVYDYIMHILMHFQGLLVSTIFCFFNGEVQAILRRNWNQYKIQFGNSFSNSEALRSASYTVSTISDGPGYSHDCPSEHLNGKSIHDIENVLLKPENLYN
T3 sequence (P08684 whole entry): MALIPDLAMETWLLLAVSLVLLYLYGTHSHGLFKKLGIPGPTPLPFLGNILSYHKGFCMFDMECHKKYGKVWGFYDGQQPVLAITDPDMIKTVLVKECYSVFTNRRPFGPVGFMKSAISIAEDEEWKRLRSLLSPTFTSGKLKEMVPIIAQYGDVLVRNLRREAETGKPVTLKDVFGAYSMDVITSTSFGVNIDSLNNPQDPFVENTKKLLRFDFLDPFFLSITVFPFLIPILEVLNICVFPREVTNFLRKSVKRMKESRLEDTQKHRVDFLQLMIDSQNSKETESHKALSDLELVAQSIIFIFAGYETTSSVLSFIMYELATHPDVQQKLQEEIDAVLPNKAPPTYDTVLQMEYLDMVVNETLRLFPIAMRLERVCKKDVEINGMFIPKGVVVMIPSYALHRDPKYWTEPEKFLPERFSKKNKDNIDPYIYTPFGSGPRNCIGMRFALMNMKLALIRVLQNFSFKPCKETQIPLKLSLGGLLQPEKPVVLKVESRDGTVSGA
Sequence of Cytochrome P450 2C19 (P33261 whole entry): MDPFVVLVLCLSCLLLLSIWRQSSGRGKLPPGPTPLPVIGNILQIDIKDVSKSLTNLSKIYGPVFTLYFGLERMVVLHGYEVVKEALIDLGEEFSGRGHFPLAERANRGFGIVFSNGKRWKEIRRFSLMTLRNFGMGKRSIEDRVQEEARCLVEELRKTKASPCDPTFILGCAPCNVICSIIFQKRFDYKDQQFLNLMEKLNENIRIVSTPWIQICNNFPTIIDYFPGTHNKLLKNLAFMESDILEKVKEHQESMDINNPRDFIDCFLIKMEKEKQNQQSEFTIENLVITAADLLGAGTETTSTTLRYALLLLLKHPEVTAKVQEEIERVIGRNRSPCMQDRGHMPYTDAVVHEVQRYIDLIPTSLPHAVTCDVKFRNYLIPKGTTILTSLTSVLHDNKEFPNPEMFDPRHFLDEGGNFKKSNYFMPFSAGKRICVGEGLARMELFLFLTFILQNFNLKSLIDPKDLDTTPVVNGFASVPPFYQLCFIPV
Sequence of Cytochrome P450 2C9 (P11712 whole entry): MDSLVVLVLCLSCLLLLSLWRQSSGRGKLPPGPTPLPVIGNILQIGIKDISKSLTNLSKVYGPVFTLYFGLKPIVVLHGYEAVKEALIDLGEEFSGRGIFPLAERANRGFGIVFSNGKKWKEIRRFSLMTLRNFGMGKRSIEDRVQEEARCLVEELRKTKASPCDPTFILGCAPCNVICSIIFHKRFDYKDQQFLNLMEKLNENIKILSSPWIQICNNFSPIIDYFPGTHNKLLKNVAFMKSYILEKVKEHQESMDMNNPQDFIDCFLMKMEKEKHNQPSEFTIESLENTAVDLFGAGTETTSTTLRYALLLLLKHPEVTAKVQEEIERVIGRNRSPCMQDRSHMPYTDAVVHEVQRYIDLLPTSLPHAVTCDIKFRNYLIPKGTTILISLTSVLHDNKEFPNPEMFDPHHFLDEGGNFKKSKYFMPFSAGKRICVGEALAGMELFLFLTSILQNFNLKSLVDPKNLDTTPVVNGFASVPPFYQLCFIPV
Sequence of Calcitonin gene-related peptide type 1 receptor (Rattus norvegicus, UniProt Q63118+Q9JJ74) (Q63118 whole entry, one chain of several): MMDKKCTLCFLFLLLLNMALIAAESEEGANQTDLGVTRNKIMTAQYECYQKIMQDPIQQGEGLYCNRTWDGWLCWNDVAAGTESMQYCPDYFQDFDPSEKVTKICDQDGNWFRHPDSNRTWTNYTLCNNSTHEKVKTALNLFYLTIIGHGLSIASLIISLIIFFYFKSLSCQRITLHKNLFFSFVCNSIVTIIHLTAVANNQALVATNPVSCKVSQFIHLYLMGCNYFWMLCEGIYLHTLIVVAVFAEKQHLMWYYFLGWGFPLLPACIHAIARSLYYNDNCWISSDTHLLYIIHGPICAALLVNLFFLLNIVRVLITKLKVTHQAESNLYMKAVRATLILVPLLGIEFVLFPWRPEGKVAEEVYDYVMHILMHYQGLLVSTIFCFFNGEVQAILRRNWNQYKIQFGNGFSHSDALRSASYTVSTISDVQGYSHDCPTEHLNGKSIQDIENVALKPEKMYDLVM

Cc1cc(C[C@@H](NC(=O)N2CCC(N3Cc4cccc(F)c4NC3=O)CC2)C(=O)N2CCC(N3CCCCC3)CC2)cc2cn[nH]c12
bioavailability [1]: 81% | AUC (Oryctolagus cuniculus [2]): 1.1 µM·h | Tmax [3]: 10.2 min | Tmax [4]: 10.2 min | Vd [5]: 2.7 L/kg | fraction unbound at 10 µM [6]: 0.35 | Cmax [7]: 360 nM | Ki [8]: > 1000 nM | bioavailability [9]: 55.2% | concentration at 24 h [10]: > 10 nM | clearance [11]: 13 mL/min/kg | AUC [12]: 0.36 µM·h | EC50 [13]: 0.0345 nM | Kb [14]: 0.028 nM | IC50 (Cytochrome P450 2C19): > 40000 nM | Ki [15]: 0.078 nM | Ki [16]: 0.0128 nM | Ki [17]: > 5000 nM | Ki [18]: > 5000 nM | Cmax [19]: 1200 nM | Tmax [20]: 1.98 min | bioavailability [21]: 73% | bioavailability [22]: 43% | solubility [23]: > 500 mg/mL | bioavailability [24]: 76% | Activity (Callithrix jacchus [25]): Active | Activity (Callithrix jacchus [26]): inactive | bioavailability [27]: ≤ 0.3% | Activity (Callithrix jacchus [28]): inactive | Papp [29]: < 1.5 ×10⁻⁶ cm/s | AUC (Oryctolagus cuniculus [30]): 1.3 µM·h | Ki (Calcitonin receptor): > 5000 nM | EC50 [31]: 311 nM | Ki [32]: > 500 nM | half-life [33]: 660 min | bioavailability [34]: ≤ 0.3% | F (Oryctolagus cuniculus [35]): 59% | IC50 (Cytochrome P450 2C9): > 40000 nM | Cmax (Oryctolagus cuniculus [36]): 8200 nM | EC50 [37]: 0.06 nM | Activity (Callithrix jacchus [38]): Active | Ki [39]: > 5000 nM

O=C(N[C@H](Cc1csc2ccccc12)C(=O)N1CCC(N2CCCCC2)CC1)N1CCC(N2Cc3ccccc3NC2=O)CC1
Activity [40]: Not Active | IC50 (Cytochrome P450 3A4 [41]): 84 nM | Ki [16]: 0.55 nM | IC50 (Cytochrome P450 3A4 [42]): 870 nM
